Among the data in ChEMBL document CHEMBL1649209, “Improved murine model of malaria using Plasmodium falciparum competent strains and non-myelodepleted NOD-scid IL2Rgammanull mice engrafted with human erythrocytes” (2009) are Activity and ED90 values, retold here.

For assay [1], the system named is Plasmodium falciparum. Briefly: Antimalarial activity against Plasmodium falciparum Pf3D70087/N9 infected in immunodeficient HM-IL2Rgamma null mouse assessed as decreased parasitemia at 50 mg/kg, po for 4 days after 28 days. The assay is classed as functional, organism-based. On the set-up: dose 50 mg/kg. An outline of the steps:
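Engrafted NOD-scid IL2Rγnull mice each carried about […] Pf3D70087/N9-infected hE. They were dosed orally at 50 mg/kg once daily for four consecutive days. Peripheral blood was checked for parasites up to at least 28 days after treatment ended.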

In assay [2] the test system is Plasmodium falciparum. Briefly: Antimalarial activity against Plasmodium falciparum Pf3D70087/N9 infected in immunodeficient HM-IL2Rgamma null mouse after 7 days. The assay is classed as functional. In outline:
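Four-day test in female NOD-scid IL2Rγnull mice engrafted by daily i.p. injections of human erythrocytes. Mice were infected i.v. with 20 × 10^6 Pf3D70087/N9-infected hE, then randomized 3 days later (3/group) and dosed orally once daily for 4 days. Day-7 parasitemia was measured by SYTO-16/TER-119 flow cytometry relative to vehicle. ED90 came from a sigmoid dose-response fit.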

In assay [3] the test system is Plasmodium falciparum. Briefly: Antimalarial activity against Plasmodium falciparum PfV1S0176/N10 infected in immunodeficient HM-IL2Rgamma null mouse after 7 days. The assay is classed as functional.
Assay [4] relates to Plasmodium falciparum. Briefly: Antimalarial activity against Plasmodium falciparum Pf3D70087/N9 infected in immunodeficient HM-beta2 m null mouse after 7 days. The assay is classed as functional.

The source made the active and inactive calls. The rule behind the calls is not given here. A value given as a limit tells only on which side of the number the result lay.

For `CCN(CC)CCCC(C)Nc1ccnc2cc(Cl)ccc12` (stereo not drawn) [CHLOROQUINE], the result in assay [1] was Active. For the same molecule, the values for the ED90 in assay [2], in assay [3] and in assay [4] were 4.9 mg/kg, over 50 mg/kg and 4.4 mg/kg, respectively.
`CCc1nc(N)nc(N)c1-c1ccc(Cl)cc1` [PYRIMETHAMINE]: the ED90 in assay [2] is 0.5 mg/kg; in assay [3], over 50 mg/kg; in assay [4], 0.9 mg/kg.
Consider `Cc1[nH]c(CO)c(-c2ccc(Oc3ccc(OC(F)(F)F)cc3)cc2)c(=O)c1Cl`, for which the results for the ED90 in assay [2], in assay [3] and in assay [4] were 0.6 mg/kg, under 1 mg/kg and 0.6 mg/kg, respectively.
As for `C[C@H]1[C@H](OC(=O)CCC(=O)O)O[C@@H]2O[C@@]3(C)CC[C@H]4[C@H](C)CC[C@@H]1[C@@]24OO3` [ARTESUNATE], the ED90 in assay [2] is 12.9 mg/kg; in assay [3], under 20 mg/kg; in assay [4], 12.7 mg/kg.
